The whole screen tested about 330,000 compounds, of which about 780 (0.24%) were called active. This excerpt belongs to a sample that is enriched for actives. Values without a mark were called inactive.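 The calls were made as follows: active = activation factor of at least 2 at 20 µM; inactive = the rest.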
system: intestinal alkaline phosphatase [Mus musculus]; assay: activators of mouse IAP, primary screen, biochemical, luminescence, uHTS (AID 2805); settings: muIAP, CDP-Star luminescence, 30 min, at 10 µM, hits give high values
Method in brief: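 Assay system: mouse IAP enzyme / Compound: DMSO-dissolved test compounds / Timing: 30 min, room temperature / Measured by: luminescence from enzymatic CDP-Star hydrolysis / Control set: DMSO-only wells, enzyme-free buffer wells as negative control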

| SMILES | activation factor |
| --- | --- |
| N#CC1=C(N)Oc2c(c(=O)oc3ccccc23)C1c1ccccc1OC(=O)c1cccs1 (stereo not given) | 0.989 |
| Cc1cc(C)cc(NC(=S)NC2CC3CCCC(C2)N3Cc2cccs2)c1 (stereo not given) | 5.54 (active) |
| O=C1NC(=O)C(C/C=C/c2ccccc2)C(=O)N1 | 0.991 |
| C=CCn1c(O)c(/C=N/N2CCOCC2)c(=O)[nH]c1=S | 1.03 |
| O=C1C2(Cl)C3(Cl)C4(Cl)C(Cl)(Cl)C5(Cl)C3(Cl)C1(Cl)C5(Cl)C24Cl (stereo not given) | 0.917 [1 = vehicle-only enzyme signal, 0 = enzyme-free wells] |
